The nature of data set [1]: Cytotoxicity against patient-derived U3013MG cells assessed as reduction in cell viability after 48 hrs by Celltiter-Glo reagent based assay. The data set is classed as functional. The settings on record: Homo sapiens. A general note: Cellular ATP, detected with luciferase, serves as a proxy for viable cell number.
Data set [2] has as its system U3013MG. Put plainly: Cytotoxicity against patient-derived U3013MG cells assessed as induction of catastrophic vacuolization at 5 uM after 4 to 8 hrs by light microscopy. It counts as functional, cell-based. The settings on record: Homo sapiens. Summed up:
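U3013 glioblastoma cells in 384-well plates were examined by light microscopy at 4 h intervals for large lucent intracellular vacuoles, with bright-field imaging at 37 °C, 5% CO2.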

The nature of data set [3]: Cmax in NMRI mouse brain at 2 mg/kg, iv administered as single dose measured after 144 hrs by UPLC-MS/MS analysis. Also noted: dose 2 mg/kg, route intravenous. The data set is classed as ADME, organism-based. Summed up: (§1)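 Single dose to male NMRI mice, i.v. tail vein under light isoflurane or p.o. gavage without anesthesia. Blood by orbital plexus into EDTA, plasma by centrifugation at +4 °C; brains homogenized in 4 mL PBS (pH 7.4) per g. Sampled 15 min to 144 h, n = 3 per time point. UPLC-MS/MS with internal standard; noncompartmental analysis of composite mean profiles using nominal times and doses.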

A short description of data set [4]: Cmax in NMRI mouse brain at 20 mg/kg, po administered as single dose through gavage measured after 144 hrs by UPLC-MS/MS analysis. It counts as ADME, organism-based. Further details: dose 20 mg/kg, route oral. Summed up:
as §1

The nature of data set [5]: AUClast in NMRI mouse brain at 2 mg/kg, iv administered as single dose measured after 144 hrs by UPLC-MS/MS analysis. Also noted: dose 2 mg/kg, time < 144 hr, route intravenous. The data set is classed as ADME, organism-based. In short, it runs like this:
as §1

Data set [6] is described as follows: AUClast in NMRI mouse brain at 20 mg/kg, po administered as single dose through gavage measured after 144 hrs by UPLC-MS/MS analysis. The data set is classed as ADME, organism-based. Also noted: dose 20 mg/kg, time < 144 hr, route oral. In short, it runs like this:
as §1

Data set [7] is described as follows: Tlast in NMRI mouse brain at 2 mg/kg, iv administered as single dose by UPLC-MS/MS analysis. The data set is classed as ADME, organism-based. As to conditions: in vivo. In short, it runs like this: as §1
Data set [8] is described as follows: Tlast in NMRI mouse brain at 20 mg/kg, po administered as single dose through gavage by UPLC-MS/MS analysis. It counts as ADME, organism-based. The settings on record: in vivo. In short, it runs like this:
as §1

Data set [9] can be described thus: Half life in NMRI mouse brain at 2 mg/kg, iv administered as single dose by UPLC-MS/MS analysis. It counts as ADME, organism-based. In short, it runs like this:
as §1

Data set [10] can be described thus: Half life in NMRI mouse brain at 20 mg/kg, po administered as single dose through gavage by UPLC-MS/MS analysis. It counts as ADME, organism-based. In short, it runs like this:
as §1

Data set [11] is described as follows: Oral bioavailability in NMRI mouse brain at 20 mg/kg administered as single dose through gavage measured after 144 hrs by UPLC-MS/MS analysis. The data set is classed as ADME, organism-based. In short, it runs like this:
as §1

Data set [12] can be described thus: AUClast in NMRI mouse plasma at 2 mg/kg, iv administered as single dose measured up to 144 hrs post dose by UPLC-MS/MS analysis. The data set is classed as ADME, organism-based. Further details: time < 144 hr, dose 2 mg/kg, route intravenous. Summed up: as §1
The nature of data set [13]: AUClast in NMRI mouse plasma at 20 mg/kg, po administered as single dose through gavage measured up to 144 hrs post dose by UPLC-MS/MS analysis. It counts as ADME, organism-based. Also noted: dose 20 mg/kg, time < 144 hr, route oral. In short, it runs like this: as §1
Data set [14] in a line: Tlast in NMRI mouse plasma at 2 mg/kg, iv administered as single dose by UPLC-MS/MS analysis. The data set is classed as ADME, organism-based. The settings on record: in vivo. In short, it runs like this:
as §1

Data set [15] in a line: Tlast in NMRI mouse plasma at 20 mg/kg, po administered as single dose through gavage by UPLC-MS/MS analysis. It counts as ADME, organism-based. As to conditions: in vivo. In short, it runs like this: as §1
The nature of data set [16]: Half life in NMRI mouse plasma at 20 mg/kg, po administered as single dose through gavage by UPLC-MS/MS analysis. It counts as ADME, organism-based. Summed up:
as §1

Data set [17] in a line: Toxicity in NMRI mouse assessed as drug tolerance at 2 mg/kg, iv administered as single dose up to 144 hrs. The data set is classed as organism-based. As to conditions: in vivo.
Data set [18] is described as follows: Toxicity in NMRI mouse assessed as drug tolerance at 20 mg/kg, po administered as single dose through gavage up to 144 hrs. The data set is classed as organism-based. As to conditions: in vivo.
Data set [19] is described as follows: CNS toxicity in NMRI mouse at 2 mg/kg, iv administered as single dose up to 144 hrs. It counts as organism-based. As to conditions: in vivo.
Data set [20] in a line: CNS toxicity in NMRI mouse at 20 mg/kg, po administered as single dose through gavage up to 144 hrs. The data set is classed as organism-based. As to conditions: in vivo.
Data set [21] in a line: Systemic toxicity in NMRI mouse at 2 mg/kg, iv administered as single dose up to 144 hrs. It counts as organism-based. The settings on record: in vivo.
The nature of data set [22]: Systemic toxicity in NMRI mouse at 20 mg/kg, po administered as single dose through gavage up to 144 hrs. It counts as organism-based. The settings on record: in vivo.
A short description of data set [23]: Fraction unbound in NMRI mouse plasma at 5 uM by LC-MS based equilibrium dialysis method. The data set is classed as ADME, cell-free. Summed up:
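Equilibrium dialysis across a semipermeable membrane, 100% mouse plasma against pH 7.4 buffer, 5 μM compound at 0.5% final DMSO, 37 °C. Both sides sampled after equilibration. Duplicate incubations, reported as averages.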
Background: Equilibrium dialysis compares concentrations on both sides of a semipermeable membrane.

A short description of data set [24]: Ratio of drug level in NMRI mouse brain to plasma at 2 mg/kg, iv or 20 mg/kg, po administered as single dose through gavage measured up to 144 hrs post dose by UPLC-MS/MS analysis. The data set is classed as ADME, organism-based. The settings on record: brain and plasma, read-out: BPR. Summed up:
as §1

The nature of data set [25]: Toxicity in 2 days post fertilized zebra fish embryo assessed as effect on larval development up to 50 uM. Also noted: species or system Danio rerio. The settings on record: zebrafish, 48 h. Summed up: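 Zebrafish embryos were exposed to rising concentrations up to 50 μM or to vehicle, and larval development was scored visually at 2 days post-fertilization.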
The test system of data set [26] is U3013MG. In words: Antitumor activity against GFP-labeled human U3013MG cells orthotopically xenografted in 2 days post fertilized zebra fish embryo assessed as reduction in tumor cells at 30 uM measured 6 days post transplantation by fluorescence assay. It counts as functional, cell-based. In short, it runs like this:
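U3013 cells labeled with Cell Tracker Green; about 3000 cells injected into the brain ventricle of 2 dpf Mitfa-morpholino larvae. Three embryos per well in 200 μL egg water holding compound or 0.1% DMSO, renewed every 6 h. Imaged 6 days post-transplantation; tumor burden from GFP fluorescence intensity and counts of larvae with grafted cells.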
On the technique in general: In xenograft studies the graft and the host belong to different species.

A short description of data set [27]: Toxicity in 2 days post fertilized zebra fish embryo orthotopically xenografted with GFP-labeled human U3013MG cells assessed as larval development defect at 30 uM. Also noted: species or system Danio rerio. As to conditions: zebrafish, 48 h.
Data set [28] in a line: Half life in NMRI mouse plasma at 2 mg/kg, iv administered as single dose by UPLC-MS/MS analysis. The data set is classed as ADME, organism-based. Summed up:
as §1

Data set [29] in a line: Cytotoxicity against patient-derived U3013MG cells assessed as reduction in cell viability by Celltiter-Glo reagent based assay. The data set is classed as functional. As to conditions: Homo sapiens.

This is an account of results in ChEMBL document CHEMBL4428101, “The Oncolytic Efficacy and in Vivo Pharmacokinetics of [2-(4-Chlorophenyl)quinolin-4-yl](piperidine-2-yl)methanol (Vacquinol-1) Are Governed by Distinct Stereochemical Features” (J Med Chem, 2016).

The IC50 is the midpoint of a concentration-inhibition curve. A word on the Cmax: it is the maximum level reached in the sampled fluid or tissue. In general, AUC(0-t) refers to exposure summed from dosing to a finite time, without extrapolation to infinity. Read a low AUC(0-t) as low exposure. The half-life is the time needed for the level to fall by half in the phase considered. High values mean slow loss, low ones fast loss. For orientation: bioavailability means dose-corrected exposure relative to a reference, in per cent. High values mean good availability, low ones poor availability. Usually fraction unbound stands for free concentration divided by total concentration. The low end stands for extensive binding, the high end for weak binding.

The source made the active and inactive calls. A value given as a limit tells only on which side of the number the result lay.

Take `OC(c1cc(-c2ccsc2)nc2ccccc12)C1CCCCN1` (stereo not given): the IC50 in [1] worked out at 26.5 µM.
For the molecule `Cc1ccc(-c2cc([C@@H](O)[C@@H]3CCCCN3)c3ccccc3n2)cc1C#N` (relative stereo), the IC50 in data set [1] was determined as 32.1 µM.
For `O[C@@H](c1cc(-c2ccc(Cl)cc2)nc2ccccc12)[C@@H]1CCCCN1` (single isomer, unassigned), in [1], the 50% inhibitory concentration (IC50) was 9.91 µM. For the same molecule, the result with U3013MG [2] was inactive.
Regarding `O[C@H](c1cc(-c2ccc(Cl)cc2)nc2ccccc12)[C@@H]1CCCCN1`, in data set [1], the IC50 stood at 3.79 µM. Further, the result in the data set with U3013MG [2] and in the data set with U3013MG [26] was Active. Moreover, the Cmax in data set [3] was found to be 1970 ng/mL; in [4], 4840 ng/mL. Further, the AUC(0-t) at 144 h came out at 53.1 µg·h/mL in data set [5], 400 µg·h/mL in [6], 62 µg·h/mL in [12] and 246 µg·h/mL in data set [13]. For the same molecule, the Tlast in data set [7], in data set [8], in data set [14] and in [15] was 144 h each time. The half-life was 72 h in data set [9], 65 h in [10] and 81 h in data set [16]. In [11], this molecule gave a bioavailability of 75.2%. The Activity entry in data set [17], in [18], in [19], in data set [20], in [21] and in data set [22] was “Non-Toxic” throughout. In addition, the Activity result in [25] and in [27] was “Non-Toxic” each time. For the same molecule, the fraction unbound at 5 µM in [23] was 0.0137. For the same molecule, the Kp at 144 h in [24] stood at 2.
Regarding `OC(c1cc(-c2cncnc2)nc2ccccc12)C1CCCCN1` (stereo not given), the IC50 in [1] is above 50 µM.
On the same count and under the same terms, then `OC(c1cc(-c2ccncc2)nc2ccccc12)C1CCCCN1` (stereo not given), with above 50 µM; and `CCCN(CCC)C(=O)c1ccc(-c2cc([C@@H](O)[C@@H]3CCCCN3)c3ccccc3n2)cc1` (relative stereo), with 35.4 µM.
With `O[C@H](c1cc(-c2ccc(C(F)(F)F)nc2)nc2ccccc12)[C@@H]1CCCCN1` (relative stereo), the IC50 in data set [1] turned out to be 38 µM.
On to `O[C@@H](c1cc(-c2ccc(Cl)cc2)nc2ccccc12)[C@H]1CCCCN1`, for which the IC50 in data set [1] was 3.46 µM. Also, the Cmax in data set [3] was 777 ng/mL; in data set [4] it was 1490 ng/mL. For the same molecule, the AUC(0-t) at 144 h was found to be 12.2 µg·h/mL in [5], 157 µg·h/mL in data set [6], 14.1 µg·h/mL in data set [12] and 183 µg·h/mL in [13]. In addition, the Tlast in data set [7], in [8], in data set [14] and in [15] was 144 h throughout. In addition, the half-life in data set [9] was 67 h; in [10] it was 96 h; in data set [28], 48 h; in data set [16] it was 69 h. In data set [11], the bioavailability worked out at 89%. The Activity result in data set [17], in data set [18], in data set [19], in data set [20], in [21] and in data set [22] was “Non-Toxic” in each case. This molecule also displayed a fraction unbound at 5 µM in data set [23] of 0.0059.
Turning to `O[C@H](c1cc(-c2ccc(Cl)cc2)nc2ccccc12)[C@H]1CCCCN1` (single isomer, unassigned), the IC50 in data set [1] is 10.5 µM. Further, in the data set on U3013MG [2], the outcome was inactive.
For `OC(c1cc(-c2ccc[nH]2)nc2ccccc12)C1CCCCN1` (stereo not given), in [1], the IC50 was above 50 µM.
Turning to `OC(c1cc(-c2ccc(Cl)cc2)nc2ccccc12)C1CCCCN1` (stereo not given), the IC50 in [29] is 3.14 µM.
Regarding `Cc1noc(C)c1-c1cc(C(O)C2CCCCN2)c2ccccc2n1` (stereo not given), the IC50 in data set [1] was above 50 µM.
On the same count and under the same terms, then `Cc1ccc(-c2cc(C(O)C3CCCCN3)c3ccccc3n2)o1` (stereo not given), with above 50 µM; and `O[C@H](c1cc(-c2ccc(C(F)(F)F)cc2)nc2ccccc12)[C@@H]1CCCCN1` (relative stereo), with 13.5 µM.
